Laboratory results published in ChEMBL document CHEMBL3120154, “2-[N-Alkyl(R-phenyl)-aminomethyl]-3-phenyl-7-trifluoromethylquinoxalines as anticancer agents inhibitors of folate enzymes” (Eur J Med Chem, 2014).

What was measured:
Format in all cases: functional
HCC 2998 [1] = experiment: Cytotoxicity against human HCC2998 cells at 10^-7 M after 48 hrs by SRB assay; conditions: HCC 2998, 48 h, read-out: GI
MCF7 = experiment: Cytotoxicity against human MCF7 cells at 10^-7 M after 48 hrs by SRB assay; conditions: MCF7, 48 h, read-out: GI
PC-3 = experiment: Cytotoxicity against human PC3 cells at 10^-8 M after 48 hrs by SRB assay; conditions: PC-3, 48 h, read-out: GI
A549 = experiment: Cytotoxicity against human A549 cells after 48 hrs by SRB assay; conditions: A549, 48 h
ACHN [2] = experiment: Cytotoxicity against human ACHN cells at 10^-7 M after 48 hrs by SRB assay; conditions: read-out: GI
M14 [3] = experiment: Cytotoxicity against human M14 cells at 10^-7 M after 48 hrs by SRB assay; conditions: M14, 48 h, read-out: GI
OVCAR-8 = experiment: Cytotoxicity against human OVCAR8 cells at 10^-8 M after 48 hrs by SRB assay; conditions: OVCAR-8, 48 h, read-out: GI
DU-145 = experiment: Cytotoxicity against human DU145 cells at 10^-7 M after 48 hrs by SRB assay; conditions: DU-145, 48 h, read-out: GI
T47D = experiment: Cytotoxicity against human T47D cells at 10^-7 M after 48 hrs by SRB assay; conditions: read-out: GI
UACC-62 = experiment: Cytotoxicity against human UACC62 cells at 10^-8 M after 48 hrs by SRB assay; conditions: UACC-62, 48 h, read-out: GI
NCI-H522 = experiment: Cytotoxicity against human NCI-H522 cells at 10^-8 M after 48 hrs by SRB assay; conditions: NCI-H522, 48 h, read-out: GI
SK-MEL-2 = experiment: Cytotoxicity against human SK-MEL-2 cells at 10^-8 M after 48 hrs by SRB assay; conditions: SK-MEL-2, 48 h, read-out: GI
RXF 393 = experiment: Cytotoxicity against human RXF393 cells at 10^-8 M after 48 hrs by SRB assay; conditions: RXF 393, 48 h, read-out: GI
HL-60(TB) = experiment: Cytotoxicity against human HL-60(TB) cells at 10^-7 M after 48 hrs by SRB assay; conditions: HL-60, 48 h, read-out: GI
Outline: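 NCI 60-human-tumour-cell-line screen run over a 5-log dose range (100, 10, 1, 0.1 and 0.01 µM). Cells were exposed to drug for 48 h. Growth was estimated by sulforhodamine B protein staining. Values are percent growth inhibition at each concentration, relative to untreated control cells.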

HOP-62 = experiment: Cytotoxicity against human HOP62 cells at 10^-7 M after 48 hrs by SRB assay; conditions: HOP-62, 48 h, read-out: GI
HCC 2998 [4] = experiment: Cytotoxicity against human HCC2998 cells at 10^-6 M after 48 hrs by SRB assay; conditions: HCC 2998, 48 h, read-out: GI
SF-539 [5] = experiment: Cytotoxicity against human SF539 cells at 10^-7 M after 48 hrs by SRB assay; conditions: SF-539, 48 h, read-out: GI
ACHN [6] = experiment: Cytotoxicity against human ACHN cells at 10^-8 M after 48 hrs by SRB assay; conditions: read-out: GI
SNB-75 = experiment: Cytotoxicity against human SNB75 cells at 10^-8 M after 48 hrs by SRB assay; conditions: SNB-75, 48 h, read-out: GI
M14 [7] = experiment: Cytotoxicity against human M14 cells at 10^-8 M after 48 hrs by SRB assay; conditions: M14, 48 h, read-out: GI
786-0 = experiment: Cytotoxicity against human 786-0 cells at 10^-8 M after 48 hrs by SRB assay; conditions: 786-0, 48 h, read-out: GI
BT-549 = experiment: Cytotoxicity against human BT549 cells at 10^-8 M after 48 hrs by SRB assay; conditions: BT-549, 48 h, read-out: GI
SR [8] = experiment: Cytotoxicity against human SR cells at 10^-6 M after 48 hrs by SRB assay; conditions: read-out: GI
NCI/ADR-RES = experiment: Cytotoxicity against human NCI/ADR-RES cells at 10^-7 M after 48 hrs by SRB assay; conditions: read-out: GI
SF-295 = experiment: Cytotoxicity against human SF295 cells at 10^-8 M after 48 hrs by SRB assay; conditions: SF-295, 48 h, read-out: GI
SF-268 [9] = experiment: Cytotoxicity against human SF268 cells at 10^-8 M after 48 hrs by SRB assay; conditions: SF-268, 48 h, read-out: GI
RPMI-8226 [10] = experiment: Cytotoxicity against human RPMI8226 cells at 10^-7 M after 48 hrs by SRB assay; conditions: RPMI-8226, 48 h, read-out: GI
RPMI-8226 [11] = experiment: Cytotoxicity against human RPMI8226 cells at 10^-8 M after 48 hrs by SRB assay; conditions: RPMI-8226, 48 h, read-out: GI
SK-MEL-28 = experiment: Cytotoxicity against human SK-MEL-28 cells at 10^-8 M after 48 hrs by SRB assay; conditions: SK-MEL-28, 48 h, read-out: GI
COLO 205 = experiment: Cytotoxicity against human COLO205 cells at 10^-7 M after 48 hrs by SRB assay; conditions: COLO 205, 48 h, read-out: GI
A498 = experiment: Cytotoxicity against human A498 cells at 10^-8 M after 48 hrs by SRB assay; conditions: A498, 48 h, read-out: GI
HCC 2998 [12] = experiment: Cytotoxicity against human HCC2998 cells at 10^-5 M after 48 hrs by SRB assay; conditions: HCC 2998, 48 h, read-out: GI
SF-539 [13] = experiment: Cytotoxicity against human SF539 cells at 10^-8 M after 48 hrs by SRB assay; conditions: SF-539, 48 h, read-out: GI
[14] = Cytotoxicity against human UO31 cells at 10^-8 M after 48 hrs by SRB assay; conditions: UO-31, 48 h, read-out: GI
[15] = Cytotoxicity against human Hs578T cells at 10^-8 M after 48 hrs by SRB assay; conditions: Hs-578T, read-out: GI
SF-268 [16] = experiment: Cytotoxicity against human SF268 cells at 10^-7 M after 48 hrs by SRB assay; conditions: SF-268, 48 h, read-out: GI
NCI-H226 = experiment: Cytotoxicity against human NCI-H226 cells at 10^-8 M after 48 hrs by SRB assay; conditions: NCI-H226, 48 h, read-out: GI
SR [17] = experiment: Cytotoxicity against human SR cells at 10^-8 M after 48 hrs by SRB assay; conditions: read-out: GI
[18] = Cytotoxicity against human UACC257 cells at 10^-7 M after 48 hrs by SRB assay; conditions: UACC-257, 48 h, read-out: GI
SW-620 = experiment: Cytotoxicity against human SW620 cells at 10^-8 M after 48 hrs by SRB assay; conditions: SW-620, 48 h, read-out: GI
CCRF-CEM = experiment: Cytotoxicity against human CCRF-CEM cells at 10^-8 M after 48 hrs by SRB assay; conditions: read-out: GI
TK-10 = experiment: Cytotoxicity against human TK10 cells at 10^-8 M after 48 hrs by SRB assay; conditions: TK-10, 48 h, read-out: GI
Malme-3M = experiment: Cytotoxicity against human MALME-3M cells at 10^-6 M after 48 hrs by SRB assay; conditions: read-out: GI

CCN(Cc1nc2cc(C(F)(F)F)ccc2nc1-c1ccccc1)c1ccc(OC)c(OC)c1
inhibition of growth at 0.1 µM (HCC 2998 [1]): < 40% | inhibition of growth at 0.1 µM (MCF7): < 40% | inhibition of growth at 0.01 µM (PC-3): < 40% | GI50 (A549): 372 nM | inhibition of growth at 0.1 µM (ACHN [2]): < 40% | inhibition of growth at 0.1 µM (M14 [3]): < 40% | inhibition of growth at 0.01 µM (OVCAR-8): 11% | inhibition of growth at 0.1 µM (DU-145): < 40% | inhibition of growth at 0.1 µM (T47D): < 40% | inhibition of growth at 0.01 µM (UACC-62): < 40% | inhibition of growth at 0.01 µM (NCI-H522): < 40% | inhibition of growth at 0.01 µM (SK-MEL-2): < 40% | inhibition of growth at 0.01 µM (RXF 393): 22% | inhibition of growth at 0.1 µM (HL-60(TB)): < 40% | inhibition of growth at 0.1 µM (HOP-62): < 40% | inhibition of growth at 1 µM (HCC 2998 [4]): < 40% | inhibition of growth at 0.1 µM (SF-539 [5]): < 40% | inhibition of growth at 0.01 µM (ACHN [6]): < 40% | inhibition of growth at 0.01 µM (SNB-75): < 40% | inhibition of growth at 0.01 µM (M14 [7]): < 40% | inhibition of growth at 0.01 µM (786-0): < 40% | inhibition of growth at 0.01 µM (BT-549): < 40% | inhibition of growth at 1 µM (SR [8]): < 40% | inhibition of growth at 0.1 µM (NCI/ADR-RES): < 40% | inhibition of growth at 0.01 µM (SF-295): < 40% | inhibition of growth at 0.01 µM (SF-268 [9]): < 40% | inhibition of growth at 0.1 µM (RPMI-8226 [10]): < 40% | inhibition of growth at 0.01 µM (RPMI-8226 [11]): < 40% | inhibition of growth at 0.01 µM (SK-MEL-28): < 40% | inhibition of growth at 0.1 µM (COLO 205): < 40% | inhibition of growth at 0.01 µM (A498): < 40% | inhibition of growth at 10 µM (HCC 2998 [12]): 15% | inhibition of growth at 0.01 µM (SF-539 [13]): < 40% | inhibition of growth at 0.01 µM [14]: < 40% | inhibition of growth at 0.01 µM [15]: < 40% | inhibition of growth at 0.1 µM (SF-268 [16]): < 40% | inhibition of growth at 0.01 µM (NCI-H226): < 40% | inhibition of growth at 0.01 µM (SR [17]): < 40% | inhibition of growth at 0.1 µM [18]: 67% | inhibition of growth at 0.01 µM (SW-620): < 40% | inhibition of growth at 0.01 µM (CCRF-CEM): < 40% | inhibition of growth at 0.01 µM (TK-10): < 40%

C#CCN(Cc1nc2cc(C(F)(F)F)ccc2nc1-c1ccccc1)c1ccc(C)cc1
inhibition of growth at 1 µM (Malme-3M): < 40%
